Assay results as given in ChEMBL document CHEMBL5126630, “Optimization of the Prodrug Moiety of Remdesivir to Improve Lung Exposure/Selectivity and Enhance Anti-SARS-CoV-2 Activity” (J Med Chem, 2022).
Activity calls are given as the source filed them. The rule behind the calls is not given here.

Tests used:
[1] = Stability in hamster plasma assessed as half life; format: ADME, cell-free, Cricetulus griseus; conditions: chinese hamster
[2] = Stability in human microsomes assessed as half life; format: ADME, Microsome
[3] = Stability in human plasma assessed as half life; format: ADME, cell-free
[4] = Stability in hamster microsomes assessed as half life; format: ADME, Cricetulus griseus, Microsome; conditions: chinese hamster
[5] = Drug metabolism in hamster blood assessed as NTP metabolite formation at 10 mg/kg, iv measured upto 24 hrs by LC-MS/MS analysis; format: ADME, organism-based, Cricetulus griseus; conditions: chinese hamster, in vivo
Procedure, shortened: (§1)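 Female catheterized hamsters were dosed 10 mg/kg iv at 2 mg/mL; remdesivir was in 15% cyclodextrin at pH 3–3.5 and the prodrug in cyclodextrin or albumin. Two per group were sacrificed at 0.5–24 h. Tissues were homogenized in 70% methanol with internal standard. NTP was measured by ion-pairing LC-MS/MS (dimethylhexylamine/ammonium formate mobile phase), negative-ion MRM, against 10-point 5–5000 ng/mL standards. Exposure was reported as AUC.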

SARS-CoV-2 [6] = assay: Antiviral activity against SARS-CoV-2 gamma P.1 infected in African green monkey Vero E6 cells assessed as protection against virus-induced cytopathic effect incubated for 2 days by CellTiter-Glo assay; format: functional, organism-based; conditions: Severe acute respiratory syndrome coronavirus 2, gamma P.1, Vero 76, 48 h
[7] = Drug metabolism in hamster spleen assessed as NTP metabolite formation at 10 mg/kg, iv measured upto 24 hrs by LC-MS/MS analysis; format: ADME, organism-based, Cricetulus griseus; conditions: chinese hamster, in vivo; procedure, shortened: as §1
Vero 76 = assay: Cytotoxicity against African green monkey Vero E6 cells at 10 uM; format: toxicity, cell-based; conditions: chlorocebus sabaeus, vero 76, 10 µM
[8] = Prodrug activation in human Calu-3 cells assessed as NTP release at 10 uM measured upto 12 hrs by LC-MS analysis; format: cell-based; conditions: calu-3, 12 h
Procedure, shortened: (§2)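 Calu-3 cells (1–5 × 10^5/well) were cultured 12 h, then exposed to 10 μM drug at 37 °C for 2, 6 and 12 h (n = 3). Cells were detached with trypsin-EDTA, pelleted and washed three times with ice-cold PBS. Drug was extracted overnight at −20 °C in ice-cold 70% methanol, and supernatants were analysed by LC-MS.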

[9] = Stability in mouse plasma assessed as half life; format: ADME, cell-free
[10] = Drug metabolism in hamster lymph node assessed as NTP metabolite formation at 10 mg/kg, iv measured upto 24 hrs by LC-MS/MS analysis; format: ADME, organism-based, Cricetulus griseus; conditions: chinese hamster, in vivo; procedure, shortened: as §1
[11] = Drug accumulation in hamster kidney at 10 mg/kg, iv measured upto 24 hrs by LC-MS/MS analysis; format: ADME, organism-based, Cricetulus griseus; conditions: chinese hamster, in vivo
Procedure, shortened: (§3)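 Catheterized female hamsters received 10 mg/kg iv at 2 mg/mL. The remdesivir vehicle was 15% cyclodextrin at pH 3–3.5; the test prodrug was given in cyclodextrin or albumin formulation. Two animals per group were sacrificed at 0.5, 1, 4, 7 and 24 h. Tissues were homogenized in 5-fold 70% methanol with internal standard and supernatants analysed by LC-MS against 5–5000 ng/mL standard curves.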

[12] = Drug metabolism in hamster lung assessed as NTP metabolite formation at 10 mg/kg, iv measured upto 24 hrs by LC-MS/MS analysis; format: ADME, organism-based, Cricetulus griseus; conditions: chinese hamster, in vivo; procedure, shortened: as §1
[13] = Prodrug activation in human Calu-3 cells assessed as ALA release at 10 uM measured upto 12 hrs by LC-MS analysis; format: cell-based; conditions: calu-3, 12 h; procedure, shortened: as §2
[14] = Stability in mouse microsomes assessed as half life; format: ADME, Microsome
SARS-CoV-2 [15] = assay: Antiviral activity against SARS-CoV-2 infected in African green monkey Vero E6 cells assessed as reduction in viral titer incubated for 2 days by CellTiter-Glo assay; format: functional, organism-based; conditions: Severe acute respiratory syndrome coronavirus 2; Vero 76; time 2.0 day
[16] = Prodrug activation in human Calu-3 cells assessed as NUC release at 10 uM measured upto 12 hrs by LC-MS analysis; format: cell-based; conditions: calu-3, 12 h; procedure, shortened: as §2
[17] = Drug accumulation in hamster liver at 10 mg/kg, iv measured upto 24 hrs by LC-MS/MS analysis; format: ADME, organism-based, Cricetulus griseus; conditions: chinese hamster, in vivo; procedure, shortened: as §3
SARS-CoV-2 [18] = assay: Antiviral activity against SARS-CoV-2 alpha B.1.1.7 infected in African green monkey Vero E6 cells assessed as protection against virus-induced cytopathic effect incubated for 2 days by CellTiter-Glo assay; format: functional, organism-based; conditions: Severe acute respiratory syndrome coronavirus 2, alpha B.1.1.7, Vero 76, 48 h
SARS-CoV-2 [19] = assay: Antiviral activity against SARS-CoV-2 delta B.1.617.2 infected in African green monkey Vero E6 cells assessed as protection against virus-induced cytopathic effect incubated for 2 days by CellTiter-Glo assay; format: functional, organism-based; conditions: Severe acute respiratory syndrome coronavirus 2, delta B.1.617.2, Vero 76, 48 h
SARS-CoV-2 [20] = assay: Antiviral activity against SARS-CoV-2 infected in African green monkey Vero E6 cells assessed as protection against virus-induced cytopathic effect incubated for 2 days by CellTiter-Glo assay; format: functional, organism-based; conditions: Severe acute respiratory syndrome coronavirus 2, Vero 76, 48 h
SARS-CoV-2 [21] = assay: Antiviral activity against SARS-CoV-2 beta B.1.351 infected in African green monkey Vero E6 cells assessed as protection against virus-induced cytopathic effect incubated for 2 days by CellTiter-Glo assay; format: functional, organism-based; conditions: Severe acute respiratory syndrome coronavirus 2, beta B.1.351, Vero 76, 48 h

Row | Structure (SMILES) | half-life [1] | half-life [2] | half-life [3] | half-life [4] | Drug metabolism [5] | EC50 (SARS-CoV-2 [6]) | Drug metabolism [7] | Activity (Vero 76) | Drug metabolism [8] | half-life [9] | Drug metabolism [10] | Drug uptake [11] | Drug metabolism [12] | Drug metabolism [13] | half-life [14] | Activity (SARS-CoV-2 [15]) | Drug metabolism [16] | Drug uptake [17] | EC50 (SARS-CoV-2 [18]) | EC50 (SARS-CoV-2 [19]) | other results
1 | CCCCCCCCCCCCOC(=O)[C@H](C)NP(=O)(OC[C@H]1O[C@@](C#N)(c2ccc3c(N)ncnn23)[C@H](O)[C@@H]1O)Oc1cccc2ccccc12 (stereo not given in full) | 158 min | 6.11 min | 154 min | 3.49 min |  |  |  |  |  |  |  |  |  |  |  |  |  |  |  |  | 
2 | CCCCCCCCCCCCOC(=O)[C@H](C)NP(=O)(OC[C@H]1O[C@@](C#N)(c2ccc3c(N)ncnn23)[C@H](O)[C@@H]1O)Oc1ccccc1 (stereo not given in full) | 71.2 min | 4.29 min | 47.1 min | 2.72 min |  |  |  |  |  |  |  |  |  |  |  |  |  |  |  |  | 
3 | CCCCC/C=C\C/C=C\CCCCCCCCOC(=O)[C@H](C)NP(=O)(OC[C@H]1O[C@@](C#N)(c2ccc3c(N)ncnn23)[C@H](O)[C@@H]1O)Oc1ccccc1 (stereo not given in full) | 128 min | 8.33 min | 192 min | 16.2 min | Metabolite_Detected | 1.7 µM | Metabolite_Detected | Non-Toxic | Metabolite_Detected | 1.03 min | Metabolite_Detected | 80% | Metabolite_Detected | Metabolite_Detected | 8.65 min | Active | Metabolite_Detected | 80% | 2.5 µM | 5.6 µM | EC50 (SARS-CoV-2 [20]): 0.4 µM; EC50 (SARS-CoV-2 [21]): 15.9 µM
4 | CCCCC/C=C\C/C=C\CCCCCCCCOC(=O)[C@H](C)NP(=O)(OC[C@H]1O[C@@](C#N)(c2ccc3c(N)ncnn23)[C@H](O)[C@@H]1O)Oc1cccc2ccccc12 (stereo not given in full) | 271 min | 19.7 min | 286 min | 61.8 min |  |  |  |  |  | 3.44 min |  |  |  |  | 13.6 min |  |  |  |  |  | 
5 | C[C@H](NP(=O)(OC[C@H]1O[C@@](C#N)(c2ccc3c(N)ncnn23)[C@H](O)[C@@H]1O)Oc1cccc2ccccc12)C(=O)OCc1ccccc1 (stereo not given in full) | 55.8 min | 1.05 min | 52.4 min | 0.46 min |  |  |  |  |  |  |  |  |  |  |  |  |  |  |  |  | 
6 | CCC(CC)COC(=O)[C@H](C)N[P@](=O)(OC[C@H]1O[C@@](C#N)(c2ccc3c(N)ncnn23)[C@H](O)[C@@H]1O)Oc1ccccc1 [REMDESIVIR] | 54.5 min | 0.86 min | 40.7 min | 0.48 min | Metabolite_Detected | 3.7 µM | Metabolite_Detected | Non-Toxic | Metabolite_Detected |  | Metabolite_Detected | 80% | Metabolite_Detected | Metabolite_Detected |  | Active | Metabolite_Detected | 80% | 4.7 µM | 9.2 µM | EC50 (SARS-CoV-2 [20]): 3.3 µM; EC50 (SARS-CoV-2 [21]): 32 µM
